Numbered stars: 1 amine (or outer) side, 2 acyl side, 3 side chain; on linkers, the order of the positions; unused ones are H or OH. Bridge positions count the residues as written; N and C are the ends. Square brackets hold non-standard residues; d marks the D form. Peptide text beside a SMILES is read from it. Ala(2-furyl) = N[C@@H](Cc1ccco1)C(=O)O; Orn(iPr) = CC(C)NCCC[C@H](N)C(=O)O; X1 = CCNCCC[C@H](N[*:1])C(=O)[*:2]; Orn = NCCC[C@H](N)C(=O)O; Dab = NCC[C@H](N)C(=O)O

The species entered for assay [1] is Homo sapiens. Briefly: Selectivity ratio of EC50 for human vasopressin V1b receptor to EC50 for human vasopressin V1a receptor.
Another assay concerns the target Vasopressin V2 receptor (Homo sapiens, UniProt P30518). Nature of the assay: Agonist activity at recombinant human vasopressin V2 receptor expressed in HEK293 cells by luciferase reporter gene assay. It counts as functional, cell-based. A general note: Reporter assays use an easily measured gene product as a stand-in for the process of interest.
Assay [2] concerns the target Vasopressin V1a/V2 (Homo sapiens) (UniProt P30518+P37288). Nature of the assay: Selectivity ratio of EC50 for human vasopressin V2 receptor to EC50 for human vasopressin V1a receptor.
A further assay addresses T1, Vasopressin V1b receptor (Homo sapiens, UniProt P47901).
T1 sequence (P47901 whole entry): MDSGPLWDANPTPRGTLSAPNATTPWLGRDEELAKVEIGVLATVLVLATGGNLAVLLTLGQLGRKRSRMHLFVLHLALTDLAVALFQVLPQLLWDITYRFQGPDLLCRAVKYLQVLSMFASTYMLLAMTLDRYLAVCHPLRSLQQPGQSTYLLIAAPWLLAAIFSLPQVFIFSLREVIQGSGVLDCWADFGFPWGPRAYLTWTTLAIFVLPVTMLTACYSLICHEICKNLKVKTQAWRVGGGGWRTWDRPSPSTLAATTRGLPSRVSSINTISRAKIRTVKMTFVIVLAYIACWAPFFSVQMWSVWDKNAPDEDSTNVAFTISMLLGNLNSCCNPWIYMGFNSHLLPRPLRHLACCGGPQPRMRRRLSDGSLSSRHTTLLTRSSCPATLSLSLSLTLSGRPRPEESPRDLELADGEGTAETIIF
Briefly: Agonist activity at recombinant human vasopressin V1b receptor expressed in Flp-In-293 cells by luciferase reporter gene assay. It counts as functional, cell-based. To be noted: read-out: EC50. The procedure, abridged:
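Reporter gene assays in HEK293 cells transiently cotransfected with V1a (human or rat) or human V2 receptor vector plus NFAT-luciferase (V1a) or CRE-luciferase (V2) reporter; V1b in Flp-In-293 stably expressing receptor, OT in CHO-K1 stably expressing receptor, both transiently transfected with NFAT-luciferase. Two days post-transfection, peptides added for 5 h at 37 °C, lysis with luciferin, luminescence read.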

For a further assay, the target named is T2, Oxytocin receptor (Homo sapiens, UniProt P30559).
T2 sequence (P30559 whole entry): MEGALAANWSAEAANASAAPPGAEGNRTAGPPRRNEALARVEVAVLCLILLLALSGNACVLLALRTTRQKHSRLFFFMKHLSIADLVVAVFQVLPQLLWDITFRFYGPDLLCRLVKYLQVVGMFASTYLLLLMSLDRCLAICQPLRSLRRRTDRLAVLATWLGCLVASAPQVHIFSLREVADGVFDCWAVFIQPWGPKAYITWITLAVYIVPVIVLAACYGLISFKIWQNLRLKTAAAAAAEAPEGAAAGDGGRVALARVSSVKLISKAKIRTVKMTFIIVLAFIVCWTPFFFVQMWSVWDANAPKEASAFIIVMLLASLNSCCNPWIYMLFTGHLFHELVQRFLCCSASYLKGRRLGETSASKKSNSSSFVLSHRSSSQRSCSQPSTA
Briefly: Agonist activity at human OT receptor expressed in CHO-K1 cells by luciferase reporter gene assay. It counts as functional, cell-based.

Assay [3] deals with Vasopressin V1a receptor (Rattus norvegicus, UniProt P30560). Briefly: Agonist activity at recombinant rat vasopressin V1a receptor expressed in HEK293 cells by luciferase reporter gene assay. It counts as functional, cell-based. To be noted: read-out: EC50.
Chain of Vasopressin V1a receptor (Rattus norvegicus, UniProt P30560) (P30560 whole entry): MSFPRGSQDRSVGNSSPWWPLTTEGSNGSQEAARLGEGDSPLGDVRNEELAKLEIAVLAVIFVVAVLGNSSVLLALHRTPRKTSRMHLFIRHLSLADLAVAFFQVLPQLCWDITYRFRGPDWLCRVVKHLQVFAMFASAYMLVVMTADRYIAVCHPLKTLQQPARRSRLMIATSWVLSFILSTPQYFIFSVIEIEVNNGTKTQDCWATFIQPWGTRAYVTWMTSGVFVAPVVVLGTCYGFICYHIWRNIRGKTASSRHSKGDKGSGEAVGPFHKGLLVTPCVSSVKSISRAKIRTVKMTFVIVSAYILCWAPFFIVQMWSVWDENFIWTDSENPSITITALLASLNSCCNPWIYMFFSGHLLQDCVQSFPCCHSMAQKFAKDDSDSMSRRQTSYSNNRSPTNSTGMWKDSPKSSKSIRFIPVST
Assay [4] concerns Rattus norvegicus. Nature of the assay: Vasoconstriction in Wistar rat assessed as decay in vasopressive duration of action at 1 nmol/kg, iv bolus measured over 10 sec interval. It is filed as functional. The procedure, abridged: (§1)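 Fasted male Wistar rats (206–340 g) under isoflurane, then thiobutabarbital 150 mg/kg ip, ventilated, 37–38 °C, with carotid pressure and jugular dosing. Dibenamine 1.8 mg/rat iv pretreatment. Sequence: iv boluses (0.5 mL/kg) of heparinized vehicle, then two reference doses of 0.1 nmol/kg, then two test doses; one matches the reference diastolic pressure rise. Relative duration = reference decay rate / test decay rate; mean ± SEM.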

The species entered for assay [5] is Homo sapiens. Nature of the assay: Selectivity ratio of EC50 for human oxytocin receptor to EC50 for human vasopressin V1a receptor.
Assay [6] addresses Vasopressin V1a receptor (Homo sapiens, UniProt P37288). Nature of the assay: Agonist activity at recombinant human vasopressin V1a receptor expressed in HEK293 cells by luciferase reporter gene assay. It counts as functional, cell-based. To be noted: read-out: EC50.
Assay [7] has as its system Rattus norvegicus. Briefly: Vasoconstriction in Wistar rat assessed as assessed as decay in vasopressive duration of action at 6 nmol/kg, iv bolus measured over 10 sec interval. It counts as functional. The method, boiled down: as §1
Assay [8] concerns Rattus norvegicus. Briefly: Vasoconstriction in Wistar rat assessed as assessed as decay in vasopressive duration of action at 0.1 nmol/kg, iv bolus measured over 10 sec interval. It counts as functional.

Chain of Vasopressin V1a/V2 (Homo sapiens) (P30518 whole entry, looked up): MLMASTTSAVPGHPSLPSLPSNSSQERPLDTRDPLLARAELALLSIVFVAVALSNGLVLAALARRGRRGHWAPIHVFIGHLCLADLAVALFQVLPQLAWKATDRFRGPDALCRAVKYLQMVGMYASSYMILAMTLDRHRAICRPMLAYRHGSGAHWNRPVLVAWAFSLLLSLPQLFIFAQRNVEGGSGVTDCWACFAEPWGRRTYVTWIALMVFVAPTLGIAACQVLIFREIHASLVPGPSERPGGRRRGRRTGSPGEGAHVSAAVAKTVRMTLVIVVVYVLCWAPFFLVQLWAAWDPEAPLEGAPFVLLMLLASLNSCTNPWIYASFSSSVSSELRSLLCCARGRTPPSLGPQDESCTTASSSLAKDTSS
Chain of Vasopressin V1a/V2 (Homo sapiens) (P37288 whole entry, looked up): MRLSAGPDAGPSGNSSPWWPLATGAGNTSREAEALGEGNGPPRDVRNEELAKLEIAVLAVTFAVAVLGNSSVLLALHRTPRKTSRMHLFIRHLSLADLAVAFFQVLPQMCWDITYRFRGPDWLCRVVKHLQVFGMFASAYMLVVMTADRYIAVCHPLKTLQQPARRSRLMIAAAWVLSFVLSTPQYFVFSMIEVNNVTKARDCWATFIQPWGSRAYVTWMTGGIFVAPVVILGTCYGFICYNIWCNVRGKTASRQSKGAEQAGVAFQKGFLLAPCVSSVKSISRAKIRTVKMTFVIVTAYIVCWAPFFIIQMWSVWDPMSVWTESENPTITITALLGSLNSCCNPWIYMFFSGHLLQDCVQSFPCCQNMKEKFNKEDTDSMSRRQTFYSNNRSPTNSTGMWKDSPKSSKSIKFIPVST
Chain of Vasopressin V2 receptor (P30518 whole entry): as the sequence (P30518 whole entry, looked up) above
Chain of Vasopressin V1a receptor (Homo sapiens, UniProt P37288) (P37288 whole entry): as the sequence (P37288 whole entry, looked up) above

With `CC[C@H](C)[C@@H]1NC(=O)[C@H](Cc2ccccc2)NC(=O)[C@@H](N)CSSC[C@@H](C(=O)N2CCC[C@H]2C(=O)N[C@@H](CCCN)C(=O)NCC(N)=O)NC(=O)[C@H](CC(N)=O)NC(=O)[C@H](CC(=O)N(C)C)NC1=O` (H-CFID(NMe2)NCP[Orn]G-NH2; disulfide 1-6), the Ratio EC50 in the assay filed under Homo sapiens [1] is 36; in assay [2], more than 5800; in the assay filed under Homo sapiens [5], more than 5800. Also, the EC50 is more than 10000 nM at Vasopressin V2 receptor (hek293, read-out: EC50); more than 10000 nM at Vasopressin V2 receptor (read-out: pEC50 (converted)); 62 nM at Vasopressin V1b receptor; more than 10000 nM at Oxytocin receptor (cho-k1, read-out: EC50); more than 10000 nM on Oxytocin receptor (read-out: pEC50 (converted)); 1 nM on Vasopressin V1a receptor [3]. At Vasopressin V1a receptor [6], the EC50 turned out to be 1.7 nM. The Time in the assay on Rattus norvegicus [4] worked out at 1.6 unitless ratio.
Turning to `CC[C@H](C)[C@@H]1NC(=O)[C@H](Cc2ccccc2)NC(=O)[C@@H](N)CSSC[C@@H](C(=O)N2CCC[C@H]2C(=O)N[C@@H](CCN)C(=O)NCC(N)=O)NC(=O)[C@H](CC(N)=O)NC(=O)[C@H](CC(N)=O)NC1=O` (H-CFINNCP[Dab]G-NH2; disulfide 1-6), the Ratio EC50 is 12 in the assay listed under Homo sapiens [1], more than 3400 in assay [2] and more than 3400 in the assay listed under Homo sapiens [5]. The EC50 at Vasopressin V2 receptor (hek293, read-out: EC50) is more than 10000 nM; on Vasopressin V2 receptor (read-out: pEC50 (converted)) it was more than 10000 nM; at Vasopressin V1b receptor it was 37 nM; on Oxytocin receptor (cho-k1, read-out: EC50), more than 10000 nM; on Oxytocin receptor (read-out: pEC50 (converted)), more than 10000 nM; on Vasopressin V1a receptor [3] it was 2 nM. Besides, the EC50 at Vasopressin V1a receptor [6] was 2.9 nM. The Time with Rattus norvegicus [7] turned out to be 2 unitless ratio.
As for `CCNCCC[C@H](NC(=O)[C@@H]1CCCN1C(=O)[C@@H]1CSSC[C@H](N)C(=O)N[C@@H](Cc2ccccc2)C(=O)N[C@@H]([C@@H](C)CC)C(=O)N[C@@H](CC(N)=O)C(=O)N[C@@H](CC(N)=O)C(=O)N1)C(=O)NCC(N)=O` (H-CFINNCP[X1]G-NH2; disulfide 1-6), the Ratio EC50 is 120 in the assay listed under Homo sapiens [1], more than 10000 in assay [2] and more than 10000 in the assay listed under Homo sapiens [5]. In addition, the EC50 on Vasopressin V2 receptor (hek293, read-out: EC50) was more than 10000 nM; on Vasopressin V2 receptor (read-out: pEC50 (converted)) it was more than 10000 nM; on Vasopressin V1b receptor, 120 nM; on Oxytocin receptor (cho-k1, read-out: EC50), more than 10000 nM; at Oxytocin receptor (read-out: pEC50 (converted)) it was more than 10000 nM; at Vasopressin V1a receptor [3], 8 nM. On Vasopressin V1a receptor [6], the EC50 was 0.99 nM. The Time with Rattus norvegicus [7] is 2.4 unitless ratio.
Take `CC[C@H](C)[C@@H]1NC(=O)[C@H](Cc2ccco2)NC(=O)[C@@H](N)CSSC[C@@H](C(=O)N2CCC[C@H]2C(=O)N[C@@H](CCCNC(C)C)C(=O)NCC(N)=O)NC(=O)[C@H](CC(N)=O)NC(=O)[C@H](CCC(N)=O)NC1=O` (H-C[Ala(2-furyl)]IQNCP[Orn(iPr)]G-NH2; disulfide 1-6): the Ratio EC50 in the assay filed under Homo sapiens [1] came to 210; in assay [2], 360; in the assay filed under Homo sapiens [5] it was 100. The EC50 on Vasopressin V2 receptor (read-out: EC50) was determined as 950 nM; on Vasopressin V1b receptor, 570 nM; at Oxytocin receptor (read-out: EC50) it was 260 nM; on Vasopressin V1a receptor [3], 0.62 nM; at Vasopressin V1a receptor [6] it was 2.6 nM. Also, the Time in the assay on Rattus norvegicus [4] was 1.5 unitless ratio.
As to `NCCC[C@H](NC(=O)[C@@H]1CCCN1C(=O)[C@@H]1CSSC[C@H](N)C(=O)N[C@@H](Cc2ccc(O)cc2)C(=O)N[C@@H](Cc2ccccc2)C(=O)N[C@@H](CCC(N)=O)C(=O)N[C@@H](CC(N)=O)C(=O)N1)C(=O)NCC(N)=O` [ORNIPRESSIN], the EC50 turned out to be 7.5 nM at Vasopressin V1b receptor and 71 nM on Oxytocin receptor (read-out: EC50). Besides, the Time in the assay on Rattus norvegicus [8] amounted to 1.1 unitless ratio.
For the compound `N=C(N)NCCC[C@H](NC(=O)[C@@H]1CCCN1C(=O)[C@@H]1CSSC[C@H](N)C(=O)N[C@@H](Cc2ccc(O)cc2)C(=O)N[C@@H](Cc2ccccc2)C(=O)N[C@@H](CCC(N)=O)C(=O)N[C@@H](CC(N)=O)C(=O)N1)C(=O)NCC(N)=O` [VASOPRESSIN], in the assay with Rattus norvegicus [8], the Time was found to be 1 unitless ratio.

For the origin of these results see ChEMBL document CHEMBL1817572, “New, potent, selective, and short-acting peptidic V1a receptor agonists” (J Med Chem, 2011).
